Source: PubChem BioAssay (several laboratories)
Hits are enriched below; roughly 2.9% of the tested compounds scored in any of these assays.
SENP6 block – SENP6 protease inhibition; Recombinant SENP6 catalytic domain, aminoluciferin luminescence; inhibition, % at 10 µM; 330,000 tested, 1.8% active; AID 2599;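 active = inhibition above about 50% at the single tested dose, limit read from the data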
SENP8 block-1 – blocks human SENP8 cleavage of Nedd8 substrate. recombinant SENP8, Nedd8 substrate fluorescence. inhibition, % at 20 µM. Q96LD8. AID 602440. 360,000 tested, 0.64% active; in the data active = inhibition mostly above about 40%, no sharp cut-off; inactive = mostly below about 27%
SENP8 block-2 – SENP8 protease inhibition; Q96LD8; purified SENP8, Z-RLRGG-aminoluciferin cleavage, luminescence; inhibition, % at 10 µM; 330,000 tested, 1.2% active; in the data active = inhibition above about 50%
SENP1 inh – inhibitors of human SENP1 SUMO protease catalytic domain; Q9P0U3; 360,000 tested, 0.21% active; recombinant SENP1 catalytic domain, CyPet-SUMO1-YPet FRET cleavage; inhibition, % at 10 µM; AID 624204;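 active = inhibition at least 30% at 10 µM, raw YFP signal under a set limit, fluorescence ratio 0.5 to 1.5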
Target sequence (Q9P0U3 419-644 limits assumed): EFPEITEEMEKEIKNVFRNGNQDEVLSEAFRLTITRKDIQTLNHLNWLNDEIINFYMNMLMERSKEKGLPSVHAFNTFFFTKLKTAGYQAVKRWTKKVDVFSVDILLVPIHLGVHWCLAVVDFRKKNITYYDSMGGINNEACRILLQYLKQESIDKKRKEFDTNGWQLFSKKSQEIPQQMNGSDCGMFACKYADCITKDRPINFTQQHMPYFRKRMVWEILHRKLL
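Test system: human SENP1 catalytic domain; medium: Tris pH 8 buffer plus EDTA, NaCl, BME, BSA, NP40, catalase; incubation: 50 min reaction at room temperature; technique: FRET, CFP and YFP emission; controls: no-enzyme low control and enzyme-plus-DMSO high control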
SENP7 block – SENP7 protease inhibition; Q9BQF6; recombinant SENP7, Z-RLRGG-aminoluciferin luminescence, 40 min; inhibition, % at 5 µM; 330,000 tested, 1.5% active;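 active = inhibition above about 50% at the single test dose, limit read from the data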
Target sequence (Q9BQF6 706-1050 limits assumed): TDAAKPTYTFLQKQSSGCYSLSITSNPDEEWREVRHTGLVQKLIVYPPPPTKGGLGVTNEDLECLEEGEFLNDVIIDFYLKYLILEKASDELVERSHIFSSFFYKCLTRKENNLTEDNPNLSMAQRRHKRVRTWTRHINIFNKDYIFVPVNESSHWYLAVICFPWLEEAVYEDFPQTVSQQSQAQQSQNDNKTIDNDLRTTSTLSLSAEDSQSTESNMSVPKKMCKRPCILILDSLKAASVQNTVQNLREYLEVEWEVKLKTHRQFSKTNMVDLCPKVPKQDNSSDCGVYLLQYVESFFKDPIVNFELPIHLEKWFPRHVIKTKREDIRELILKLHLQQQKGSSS
HSP90 inh – HSP90 refolding inhibition in rabbit reticulocyte lysate; AID 1789; luciferase refolding luminescence, 3 h; inhibition, % at 5.6 µM; 290,000 tested, 0.91% active;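 active = inhibition above the screen-wide mean plus 3 SD, computed separately per campaign, cut at about 16% in these data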;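 also: inhibitors lower the luminescence because luciferase stays unfolded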
SENP8 conf – SENP8 (human) inhibition, single concentration confirmation; shares compounds with SENP8 block-1; purified SENP8, Nedd8-AMC/pro-Nedd8 cleavage fluorescence, 30 min; inhibition, % at 25 µM; 1,400 tested, 15% active; AID 624319; in the data active = inhibition mostly above about 39%, no sharp cut-off; inactive = mostly below about 34%
Numbers stand for hits; – = inactive; · = not tested or not shown; ! = not active in a repeat.

SMILES	SENP6 block	SENP8 block-1	SENP8 block-2	SENP1 inh	SENP7 block	HSP90 inh	SENP8 conf
COc1ccc(CC(=O)O/N=C(\N)c2ccccc2)cc1OC	–	–	–	–	–	–	·
CC(=O)C1CCC2C3CCC4=CC(=O)CCC4(C)C3(F)C(O)CC12C (stereo not drawn)	·	–	·	–	·	·	·
Cc1ccc(NC(=S)NNC(=O)c2cn(C)nc2C)cc1	–	43	–	–	–	–	–
O=C(N/N=C/c1cc([N+](=O)[O-])ccc1O)c1cc(-c2ccccc2)nc2ccccc12	–	–	–	–	–	–	·
Cc1cccc(NC(=O)CCOc2ccccc2)c1	–	40	–	–	–	–	–
O=C(CCCCn1c(=O)c2ccccc2n(Cc2ccccc2F)c1=O)NC1CCN(Cc2ccccc2)CC1	–	40	–	–	–	–	–
O=[N+]([O-])c1ccccc1N=Nc1c(O)[nH]c2ccc(F)cc12	·	–	·	–	·	·	·
Cc1ccc(Nc2nc(N)c([N+](=O)[O-])c(NCCO)n2)cc1C	–	48	–	–	–	–	–
O=C1O[C@@H]([C@H](O)CO)C(O)=C1O	–	40	–	–	–	·	–
Cn1c(-c2cccc([N+](=O)[O-])c2)cnc1NCc1cccc(F)c1	–	–	–	–	–	–	·
O=C(Nc1ccc(N2CCCCC2)cc1)c1ccc2ccccc2n1	–	40	–	–	–	–	–
O=C(Cc1cc(=O)[nH][nH]1)N/N=C/c1c(Cl)cccc1Cl	–	44!	–	–	–	–	–
O=C(N/N=C/c1cc([N+](=O)[O-])ccc1Cl)c1cc(-c2ccccc2)nc2ccccc12	–	41	–	–	–	–	–
C#CCN(Cc1ccccc1)S(=O)(=O)C=C	–	·	–	·	–	·	·
CC1(C(=O)NS(=O)(=O)c2cccc(C#N)c2)CCN1C(=O)CC1CCCCC1 (stereo not drawn)	·	–	·	–	·	·	·
O=C1CC(Sc2ncccc2C(=O)O)C(=O)N1 (stereo not drawn)	–	–	–	–	–	–	·
O=C(Nc1ccc(N2CCCC2)cc1)c1ccccc1[N+](=O)[O-]	–	35	–	–	–	–	–
Cc1[nH][nH]c(=O)c1C(c1c(C)[nH][nH]c1=O)c1cn(Cc2ccc(F)cc2)c2ccccc12	·	77	·	–	·	–	73
O=C(O)/C=C\C(=O)Nc1ccc(N2CCN(c3ccc(F)cc3)CC2)cc1	–	38	–	–	–	–	–
CC1=NN(c2ccccc2)C(=O)/C1=C\c1ccc(Br)s1	–	–	–	–	–	–	·
CC[C@H](CO)Oc1cc(NCc2cccc(N)c2)c2ncn(C(C)C)c2c1	·	56	·	–	·	·	87
Cc1ccc2c(c1)-c1nc3ccccc3cc1C2=NC1CCCCC1	·	–	·	–	·	–	·
CNc1cc([N+](=O)[O-])ccc1N/C=C/C(=O)c1cccs1	–	42	–	–	–	–	–
CCOc1ncccc1-c1nc(-c2cccs2)no1	–	–	–	–	–	–	·
Cc1ccc(Nc2nc(N)c([N+](=O)[O-])c(N3CCOCC3)n2)cc1C	–	41	–	–	–	–	–
SMILES	SENP6 block	SENP8 block-1	SENP8 block-2	SENP1 inh	SENP7 block	HSP90 inh	SENP8 conf
CCC(=O)N1N=C(c2ccc(Cl)cc2)CC1c1ccco1 (stereo not drawn)	–	–	–	–	–	–	·
CN(C)CCN(C)C1CN(Cc2ccc([N+](=O)[O-])cc2)S(=O)(=O)C1 (stereo not drawn)	·	–	·	–	·	·	·
COc1cccc(Nc2cc(N3CCOCC3)c3nonc3c2[N+](=O)[O-])c1	–	44	–	–	–	–	–
CC1(C(=O)Nc2ccc3c(c2)OCCO3)CCN1Cc1ccc2ccccc2c1 (stereo not drawn)	·	40	·	–	·	·	–
CCCCOc1ccc(C(=O)NCCOc2cccc(OC)c2)cc1	–	–	–	–	–	–	·
CSc1cccc(NC(=S)N(CCCN2CCCC2)Cc2cccs2)c1	–	46	–	–	–	–	–
CN(Cc1ccc(Br)cc1)C(=O)CCN1C(=O)c2cccc([N+](=O)[O-])c2C1=O	–	–	–	–	–	–	·
O=C(C[n+]1cc(-c2ccccc2)n2c1CCCCC2)c1ccc(Br)cc1	–	46	–	–	–	–	–
CC1(Cc2ccc(S(C)(=O)=O)cc2)C(=O)Nc2ccc(Cl)cc21 (stereo not drawn)	·	–	·	–	·	·	·
CCn1c(C)nc2cc(C(=O)NNS(=O)(=O)c3ccccc3F)ccc21	–	42	–	–	–	–	–
Cc1nc(-c2ccccn2)nc(N(C)c2ccccc2)c1Cl	–	–	–	–	–	–	·
CC1(C)C=C2C(=NN(c3ccccc3)C(N)=C2C#N)CO1	–	54	–	–	–	–	97
Cc1cccc(C)c1NC(=O)C(CCc1ccccc1)N1CCC(c2ccccc2)CC1 (stereo not drawn)	·	–	·	–	·	·	·
CCc1ccc(C(=O)NNc2ccccc2F)cc1	–	26	–	–	–	–	–
COC(=O)[C@]1(Cc2ccccc2)N[C@H](CN(C)S(=O)(=O)c2ccc(C(C)(C)C)cc2)[C@@H]2C(=O)N(Cc3ccccc3)C(=O)[C@@H]21	–	–	–	–	–	·	·
O=C(NCCc1ccc(O)c(Br)c1)c1ccc(Br)o1	·	–	·	–	·	·	·
COc1ccc(-c2[nH][nH]c(=O)c2NC(=O)c2ccccn2)cc1	·	42	·	–	·	·	–
Cc1cc(C(=O)N/N=C/c2ccc([N+](=O)[O-])s2)c2ccccc2n1	–	46	–	–	–	–	–
Cc1cccc(Nc2c(O)nc[nH]c2=O)c1	·	–	·	–	·	·	·
Cc1ccc(C(=O)Nc2c(-c3ccc(Cl)cc3)[nH][nH]c2=O)cc1	·	47	·	–	·	·	–
Cc1ccc(C)c(C(=O)CCC(=O)Nc2ccc(F)cc2)c1	–	–	–	–	–	–	·
O=C(N/N=C/c1ccc(OCc2ccccc2)cc1)c1cccs1	–	–	–	–	–	–	·
CSCC[C@H](NC(=O)[C@@H]1CSC2c3ccccc3C(=O)N21)C(=O)N1CCC[C@H]1CO (stereo partly drawn)	–	62	–	–	–	–	–
CCC(CO)Oc1cc(NCc2cccc(C)c2)c2ncn(C(C)C)c2c1 (stereo not drawn)	–	42	–	–	–	·	54
CCOc1ccc(NS(=O)(=O)c2ccc(Cl)c(N=Nc3c(O)[nH]c(=S)[nH]c3=O)c2)cc1Br	·	40	·	–	·	·	–
C=CCN(c1ccc(C(=O)NCCN2CCOCC2)cc1)S(C)(=O)=O	–	–	–	–	–	–	·
COc1ccc2nc(-c3ccccc3)nc(SC)c2c1	·	–	·	–	·	·	·
COc1cc(C)ccc1OCc1cc(C(=O)N(C)CCCN2CCOCC2)no1	–	–	–	–	–	–	·
